Test [1] has as its target Sigma non-opioid intracellular receptor 1 (Rattus norvegicus, UniProt Q9R0C9). Description: Displacement of (+)-[3H]pentazocine from sigma 1 receptor in rat liver membrane after 1.5 hrs by scintillation counting. It is filed as cell membranes. The essentials: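 Rat liver membranes (~50 μg total protein per reaction) incubated with 10 nM [³H]-(+)-pentazocine and serial dilutions of compound (stocks in DMSO) for 1.5 h at 32°C. […] Filtered through polyethyleneimine-pretreated GF/B filters, bound radioactivity counted by liquid scintillation. One-site competition fit, Ki by Cheng-Prusoff.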

The nature of test [2]: Displacement of [3H]ditolylguanidine from sigma 2 receptor in rat liver membrane after 1.5 hrs by scintillation counting in presence of sigma 1 blocker (+)-pentazocine. The class given is cell membranes. The essentials:
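Rat liver membranes (~50 μg total protein per reaction) in 50 mM Tris-HCl pH 8.0 with 10 nM [³H]-DTG plus 100 nM cold (+)-pentazocine to mask σ1 sites. […] Filtration on PEI-pretreated GF/B, scintillation counting, one-site competition fit, Ki via Cheng-Prusoff.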
A general note: In a radioligand displacement assay an active substance lowers the binding of a labelled ligand.

The next test is filed under the species Rattus norvegicus. Kind of test: Selectivity ratio of Ki for rat sigma 1 receptor to Ki for rat sigma 2 receptor. An outline of the steps: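 Ratio of Ki values from rat liver membrane competition binding: σ1 with 10 nM [³H]-(+)-pentazocine, σ2 with 10 nM [³H]-DTG plus 100 nM (+)-pentazocine; 1.5 h at 32°C, filtration and scintillation counting, Ki by Cheng-Prusoff.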

Another test relates to RT-4. Description: Displacement of [125I]IAF from sigma 2 receptor in human RT4 cells at 10 uM after 30 mins preincubation by photoaffinity labeling experiment. It is filed as cell-based. An outline of the steps: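 Fresh membranes from sonicated RT4 human bladder papilloma cells (200 μg protein per reaction) preincubated with compound in 50 mM Tris pH 7.4, 30 min, 32°C. Then 1 nM [¹²⁵I]-IAF (final 1% ethyl acetate) added for 30 min at 32°C, photoactivated 6 sec with mercury lamp, quenched in SDS/β-mercaptoethanol sample buffer; labeled receptor bands examined.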

Calls of active or inactive are those of the source. The calls are words filed in the database; no cut-off is given here.

Chain of Sigma non-opioid intracellular receptor 1 (Q9R0C9 whole entry): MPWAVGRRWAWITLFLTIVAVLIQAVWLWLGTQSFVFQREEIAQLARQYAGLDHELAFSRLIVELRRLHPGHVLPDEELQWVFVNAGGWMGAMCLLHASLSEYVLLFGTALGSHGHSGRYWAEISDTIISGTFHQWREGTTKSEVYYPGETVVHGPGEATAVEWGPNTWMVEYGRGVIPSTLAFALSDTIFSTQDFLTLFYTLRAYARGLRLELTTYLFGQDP

As a reminder, the Ki is a dissociation constant, usually derived from enzyme kinetics or from competition with a known ligand. In the case of `COc1cccc(C(=O)NCCCCN2CCc3ccc([N+](=O)[O-])cc3C2)c1O`, the inhibition constant (Ki) in test [1] was 11.2 µM; in test [2], 4 µM. Moreover, the Ratio Ki in the test filed under Rattus norvegicus amounted to 2.8.
For `O=C1c2ccccc2C(=O)N1CCCCN1CCc2ccc([N+](=O)[O-])cc2C1`, the Ki in test [1] stood at 0.0875 µM; in test [2], 0.0213 µM. The Ratio Ki in the test listed under Rattus norvegicus is 4.12. Moreover, the result in the test on RT-4 was Active.
With `COc1cc2c(cc1OC)CN(CCCCNC(=O)c1cccc([N+](=O)[O-])c1)CC2`, the values for the Ki in test [1] and in test [2] were 1210 µM and over 10000 µM, respectively.
Taken in the same sequence, the figures for `COc1cc2c(cc1OC)CN(CCCCNC(=O)c1ccccc1)CC2` were over 10000 µM and 5.29 µM.
As for `COc1cc2c(cc1OC)CN(CCCCNC(=O)c1cccc(OC)c1O)CC2`, the Ki in test [1] worked out at 67.8 µM; in test [2], 1.4 µM. Further, the Ratio Ki in the test listed under Rattus norvegicus was found to be 48.4.
Taken in the same sequence, the figures for `COc1ccc(C(=O)NCCCCN2CCc3ccc([N+](=O)[O-])cc3C2)c(OC)c1OC` were 10.3 µM, 0.0268 µM and 385.
`COc1cc2c(cc1OC)CN(CCCCNC(=O)c1ccc([N+](=O)[O-])cc1)CC2`: the results for the Ki in test [1] and in test [2] were 14.7 µM and 152 µM, respectively. The Ratio Ki in the test filed under Rattus norvegicus was found to be 0.096.
On to `COc1cccc(C(=O)NCCCCN2CCc3ccc([N+](=O)[O-])cc3C2)c1OC`, for which the Ki in test [1] amounted to 7.87 µM; in test [2], 12.9 µM. Also, the Ratio Ki in the test listed under Rattus norvegicus stood at 0.61. The outcome in the test with RT-4 was inactive.
Turning to `COc1c(I)ccc(C(=O)NCCCCN2CCc3ccc([N+](=O)[O-])cc3C2)c1O`, the results for the inhibition constant Ki in test [1] and in test [2] were 74.7 µM and 0.867 µM, respectively. Moreover, the Ratio Ki in the test filed under Rattus norvegicus stood at 86.2.
Turning to `O=C(CCCN1CCC(O)(c2ccc(Cl)cc2)CC1)c1ccc(F)cc1`, in the test on RT-4, the outcome was Active.

Values taken from ChEMBL document CHEMBL1926655, “Electron-donating para-methoxy converts a benzamide-isoquinoline derivative into a highly Sigma-2 receptor selective ligand” (Bioorg Med Chem, 2011).
